Measured values reported in ChEMBL document CHEMBL1145195 (J Med Chem, 2005).
pKi: −log10 of the molar value.

Columns and labels:
Prothrombin = Prothrombin (Homo sapiens, UniProt P00734); assay: Binding affinity against human thrombin
Caco-2 [1] = assay: Apparent cell permeability in Caco-2 cell line; assay type: functional, cell-based; conditions: Homo sapiens
Coagulation factor X [2] = biological target: T1, Coagulation factor X (Homo sapiens, UniProt P00742); assay: Binding affinity against human Coagulation factor Xa
Target sequence in this assay (P00742 41-179 limits assumed): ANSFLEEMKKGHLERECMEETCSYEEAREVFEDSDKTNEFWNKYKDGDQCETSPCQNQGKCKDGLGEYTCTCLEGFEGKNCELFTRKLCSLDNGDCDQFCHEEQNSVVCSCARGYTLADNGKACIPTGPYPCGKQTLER
Target sequence in this assay (P00742 235-488 limits assumed): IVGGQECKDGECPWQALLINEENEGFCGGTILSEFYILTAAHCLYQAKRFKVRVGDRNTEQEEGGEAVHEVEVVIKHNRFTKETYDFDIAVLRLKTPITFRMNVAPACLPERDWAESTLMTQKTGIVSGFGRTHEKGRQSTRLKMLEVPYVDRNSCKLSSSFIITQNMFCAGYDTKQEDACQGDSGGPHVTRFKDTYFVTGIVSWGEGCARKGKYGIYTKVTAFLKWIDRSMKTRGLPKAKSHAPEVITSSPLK

[3] = Half life in dogs upon 0.4 mg/kg intravenous administration; assay type: ADME, organism-based, Canis lupus familiaris; design: dose 0.4 mg/kg, route intravenous; conditions: dog, in vivo
In short: (§1)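 Dogs dosed with the compounds as TFA salts in an N-in-1 (cassette) format, 0.4 mg/kg intravenously and 0.2 mg/kg orally.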

Caco-2 [4] = assay: Apparent permeability in Caco-2 (human carcinoma) cells
[5] = Binding affinity of compound was determined against rabbit plasma protein; assay type: ADME, cell-free, Oryctolagus cuniculus
In short: (§2)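 Human or rabbit plasma protein binding determined by equilibrium dialysis.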

[6] = biological target: Vitamin K-dependent protein C (Homo sapiens, UniProt P04070); assay: Binding affinity determined against human activated protein C
In short: (§3)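 Absorbance at 405 nm followed for 30 min. Percent activity taken from rates against no-inhibitor controls, then converted to Ki using Km and substrate concentration. Run in duplicate alongside internal standards.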

[7] = Steady state volume of distribution in dogs upon 0.4 mg/kg intravenous administration; assay type: ADME, organism-based, Canis lupus familiaris; design: dose 0.4 mg/kg, route intravenous; conditions: dog, in vivo, read-out: Vdss; in short: as §1
[8] = Binding affinity against human plasma protein was determined; assay type: ADME, cell-free; in short: as §2
[9] = Oral bioavailability of compound was determined in dogs upon 0.2 mg/kg administration; assay type: ADME, organism-based, Canis lupus familiaris; conditions: dog, in vivo; in short: as §1
Coagulation factor XI = Coagulation factor XI (Homo sapiens, UniProt P03951); assay: Binding affinity determined against coagulation factor XI; in short: as §3
[10] = Activated partial thromboplastin time was determined in human plasma; assay type: functional
In short: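 Pooled human plasma obtained by centrifugation at 2000g for 10 min, kept on ice. Inhibitor taken from a 10 mM DMSO stock, diluted in plasma, held on ice. Five to seven concentrations, each in duplicate. Alexin aPTT reagent added after plasma warmed 1 min at 37 °C. Clotting time compared with control plasma; the concentration doubling aPTT is reported.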

[11] = Binding affinity of compound was determined against human plasma protein; assay type: ADME, cell-free; in short: as §2
Serine protease 1 = Serine protease 1 (Homo sapiens, UniProt P07477); assay: Binding affinity determined against human trypsin
[12] = biological target: Urokinase-type plasminogen activator (Homo sapiens, UniProt P00749); assay: Binding affinity determined against human urokinase
Coagulation factor VII = biological target: T2, Coagulation factor VII (Homo sapiens, UniProt P08709); assay: Binding affinity against human Coagulation factor VII
T2 sequence (P08709 whole entry): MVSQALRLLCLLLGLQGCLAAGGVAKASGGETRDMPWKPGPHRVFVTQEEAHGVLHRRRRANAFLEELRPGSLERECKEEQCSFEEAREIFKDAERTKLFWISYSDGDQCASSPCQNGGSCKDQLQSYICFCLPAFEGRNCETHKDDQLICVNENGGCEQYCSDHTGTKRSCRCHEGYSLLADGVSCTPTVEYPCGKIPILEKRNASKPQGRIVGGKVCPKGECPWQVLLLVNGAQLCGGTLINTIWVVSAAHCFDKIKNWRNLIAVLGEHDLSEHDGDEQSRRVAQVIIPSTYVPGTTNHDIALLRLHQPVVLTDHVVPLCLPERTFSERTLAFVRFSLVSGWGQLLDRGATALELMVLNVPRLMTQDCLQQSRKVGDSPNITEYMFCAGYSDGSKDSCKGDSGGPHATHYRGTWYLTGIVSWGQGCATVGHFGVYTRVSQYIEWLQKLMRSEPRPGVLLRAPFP

[13] = Oral bioavailability in dogs at 0.2 mg/kg (n=2); assay type: ADME, organism-based, Canis lupus familiaris; conditions: dog, in vivo
In short: (§4)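 Dog pharmacokinetics with compounds given as TFA salts in an N-in-1 (cassette) format, at 0.4 mg/kg intravenously and 0.2 mg/kg orally.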

Chymotrypsinogen B = Chymotrypsinogen B (Homo sapiens, UniProt P17538); assay: Binding affinity determined against human Chymotrypsin; in short: as §3
Coagulation factor IX = Coagulation factor IX (Homo sapiens, UniProt P00740); assay: Binding affinity against human Coagulation factor IX
[14] = Oral bioavailability of compound was determined in dogs upon administration of 0.2 mg/kg; assay type: ADME, organism-based, Canis lupus familiaris; conditions: dog, in vivo; in short: as §4
[15] = Steady state volume of distribution in dogs at 0.4 mg/kg intravenous administration; assay type: ADME, organism-based, Canis lupus familiaris; design: dose 0.4 mg/kg, route intravenous; conditions: dog, in vivo, read-out: Vdss; in short: as §4
[16] = Half life period in dogs at 0.4 mg/kg intravenous administration; assay type: ADME, organism-based, Canis lupus familiaris; design: dose 0.4 mg/kg, route intravenous; conditions: dog, in vivo; in short: as §4
Coagulation factor X [17] = biological target: T1, Coagulation factor X; assay: Binding affinity against blood clotting factor X
Target sequence in this assay (P00742 whole entry, looked up): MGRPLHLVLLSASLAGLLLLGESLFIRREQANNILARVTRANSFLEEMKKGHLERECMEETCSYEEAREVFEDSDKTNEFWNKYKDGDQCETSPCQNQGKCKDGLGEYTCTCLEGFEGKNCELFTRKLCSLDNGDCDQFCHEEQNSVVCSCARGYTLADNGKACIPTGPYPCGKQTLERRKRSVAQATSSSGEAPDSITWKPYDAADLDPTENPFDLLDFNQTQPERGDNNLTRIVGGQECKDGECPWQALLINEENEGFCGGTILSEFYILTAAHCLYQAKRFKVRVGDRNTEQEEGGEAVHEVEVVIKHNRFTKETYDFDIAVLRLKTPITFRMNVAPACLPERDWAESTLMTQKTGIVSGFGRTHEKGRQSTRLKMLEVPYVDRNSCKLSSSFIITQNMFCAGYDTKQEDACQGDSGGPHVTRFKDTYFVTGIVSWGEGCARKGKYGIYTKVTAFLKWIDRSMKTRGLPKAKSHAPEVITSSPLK

[18] = Clearance in dogs at 0.4 mg/kg intravenous administration; assay type: ADME, organism-based, Canis lupus familiaris; design: dose 0.4 mg/kg, route intravenous; conditions: dog, in vivo; in short: as §4

Sequence of Serine protease 1 (P07477 whole entry): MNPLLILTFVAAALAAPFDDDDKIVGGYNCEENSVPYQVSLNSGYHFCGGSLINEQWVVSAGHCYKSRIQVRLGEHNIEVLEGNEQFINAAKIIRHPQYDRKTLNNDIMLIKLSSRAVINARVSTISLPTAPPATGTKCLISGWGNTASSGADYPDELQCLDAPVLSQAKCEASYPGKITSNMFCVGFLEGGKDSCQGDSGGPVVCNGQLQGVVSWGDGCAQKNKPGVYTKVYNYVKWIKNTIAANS
Sequence of Vitamin K-dependent protein C (P04070 43-197 limits assumed): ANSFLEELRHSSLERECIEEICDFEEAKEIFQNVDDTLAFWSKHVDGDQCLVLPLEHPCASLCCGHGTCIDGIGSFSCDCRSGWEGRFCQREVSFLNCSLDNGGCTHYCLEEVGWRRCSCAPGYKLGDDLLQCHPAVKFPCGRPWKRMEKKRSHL
Sequence of Vitamin K-dependent protein C (P04070 212-461 limits assumed): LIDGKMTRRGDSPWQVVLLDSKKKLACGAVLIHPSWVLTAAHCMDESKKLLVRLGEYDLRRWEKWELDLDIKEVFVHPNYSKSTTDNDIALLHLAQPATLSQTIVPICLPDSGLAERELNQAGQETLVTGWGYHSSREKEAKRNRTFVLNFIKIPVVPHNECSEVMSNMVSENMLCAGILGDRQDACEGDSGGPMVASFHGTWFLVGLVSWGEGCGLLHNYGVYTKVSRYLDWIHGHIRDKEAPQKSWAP
Sequence of Chymotrypsinogen B (P17538 34-164 limits assumed, other chains not shown): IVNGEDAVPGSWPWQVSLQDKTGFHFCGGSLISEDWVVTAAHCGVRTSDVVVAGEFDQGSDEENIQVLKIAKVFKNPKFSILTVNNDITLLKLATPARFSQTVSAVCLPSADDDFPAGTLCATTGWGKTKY
Sequence of Chymotrypsinogen B (P17538 167-263 limits assumed, other chains not shown): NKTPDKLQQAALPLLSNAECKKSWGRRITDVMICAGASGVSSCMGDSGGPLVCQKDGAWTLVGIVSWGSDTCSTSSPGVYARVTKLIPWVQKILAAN
Sequence of Coagulation factor XI (P03951 19-387 limits assumed): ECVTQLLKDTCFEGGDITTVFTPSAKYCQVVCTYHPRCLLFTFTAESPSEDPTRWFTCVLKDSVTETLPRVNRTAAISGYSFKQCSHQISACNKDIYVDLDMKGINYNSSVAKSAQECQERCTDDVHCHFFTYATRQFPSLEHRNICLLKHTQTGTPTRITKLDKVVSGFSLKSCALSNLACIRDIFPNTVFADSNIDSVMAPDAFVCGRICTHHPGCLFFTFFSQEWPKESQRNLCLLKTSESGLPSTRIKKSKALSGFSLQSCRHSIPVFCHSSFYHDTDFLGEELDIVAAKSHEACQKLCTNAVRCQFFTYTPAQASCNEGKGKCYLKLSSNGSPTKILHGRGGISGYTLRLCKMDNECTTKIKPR
Sequence of Coagulation factor XI (P03951 388-625 limits assumed): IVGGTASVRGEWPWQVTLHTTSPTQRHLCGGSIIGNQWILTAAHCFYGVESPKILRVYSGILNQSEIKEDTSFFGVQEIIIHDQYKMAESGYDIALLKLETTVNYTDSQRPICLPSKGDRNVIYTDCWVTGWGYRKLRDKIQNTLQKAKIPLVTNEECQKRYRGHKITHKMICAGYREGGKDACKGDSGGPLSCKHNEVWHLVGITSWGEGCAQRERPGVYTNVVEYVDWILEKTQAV
Sequence of Coagulation factor IX (P00740 47-191 limits assumed): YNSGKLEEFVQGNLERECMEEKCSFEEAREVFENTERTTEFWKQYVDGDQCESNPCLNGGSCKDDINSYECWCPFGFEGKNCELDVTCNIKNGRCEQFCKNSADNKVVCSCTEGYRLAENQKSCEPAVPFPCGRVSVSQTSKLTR
Sequence of Coagulation factor IX (P00740 227-461 limits assumed): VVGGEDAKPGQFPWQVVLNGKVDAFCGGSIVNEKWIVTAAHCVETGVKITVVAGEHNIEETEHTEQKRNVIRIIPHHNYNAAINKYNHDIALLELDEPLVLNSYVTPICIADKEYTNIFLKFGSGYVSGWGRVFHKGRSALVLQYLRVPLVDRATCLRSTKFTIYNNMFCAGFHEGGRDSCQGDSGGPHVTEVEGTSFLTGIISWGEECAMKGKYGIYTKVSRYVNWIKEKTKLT

## Nc1noc2ccc(-n3nc(C(F)(F)F)cc3C(=O)Nc3ccc(-n4ccnc4CO)cc3F)cc12
Prothrombin
  pKi: 5.77
Caco-2 [1]
  Permeability: 0.1 ×10⁻⁶ cm/s
Coagulation factor X [2]
  pKi: 9.00

## CN(C)Cc1nccn1-c1ccc(NC(=O)c2cc(C(F)(F)F)nn2-c2ccc3onc(N)c3c2)c(F)c1.Cl [RAZAXABAN HYDROCHLORIDE]
[3]
  half-life: 3.4 h
Oryctolagus cuniculus
  ID50: 1.6 µmol/kg/h
Caco-2 [4]
  Permeability: 5.56 ×10⁻⁶ cm/s
[5]
  Binding: 93.4%
[6]
  pKi: 4.71
[7]
  Vd: 5.3 L/kg
[8]
  Binding: 90.5%
[9]
  bioavailability: 84%
Coagulation factor XI
  pKi: < 4.92

## Cc1nccn1-c1ccc(NC(=O)c2cc(C(F)(F)F)nn2-c2ccc3onc(N)c3c2)c(C#N)c1
Caco-2 [1]
  Permeability: < 0.1 ×10⁻⁶ cm/s
Coagulation factor X [2]
  pKi: 9.28

## Cc1nccn1-c1ccc(NC(=O)c2cc(C(F)(F)F)nn2-c2ccc3onc(N)c3c2)c(F)c1
Caco-2 [1]
  Permeability: 7.41 ×10⁻⁶ cm/s
[10]
  concentration doubling aPTT: 24.4 µM
Coagulation factor X [2]
  pKi: 9.15
[11]
  Binding: 98%

## CS(=O)(=O)c1ccccc1-c1ccc(NC(=O)c2cc(C(F)(F)F)nn2-c2ccc3onc(N)c3c2)c(F)c1
Serine protease 1
  pKi: < 5.28
Prothrombin
  pKi: 5.20
Caco-2 [1]
  Permeability: < 0.1 ×10⁻⁶ cm/s
[12]
  pKi: 4.80
[6]
  pKi: 4.55
Coagulation factor VII
  pKi: < 4.82
[13]
  bioavailability: 2%
Coagulation factor X [2]
  pKi: 10.05
Chymotrypsinogen B
  pKi: 5.64
Coagulation factor IX
  pKi: 5.46

## Nc1noc2ccc(-n3nc(C(F)(F)F)cc3C(=O)Nc3ccc(C(=O)N4CCCC4)cc3F)cc12
Serine protease 1
  pKi: < 5.28
Prothrombin
  pKi: 5.10
Caco-2 [1]
  Permeability: 24.9 ×10⁻⁶ cm/s
[10]
  concentration doubling aPTT: 13.8 µM
Coagulation factor X [2]
  pKi: 9.04

## CS(=O)(=O)c1ccccc1-c1ccc(NC(=O)c2cc(C(F)(F)F)nn2-c2cccc(CN)c2)c(F)c1
Oryctolagus cuniculus
  ID50: 1.1 µmol/kg/h
[12]
  pKi: < 4.77
Chymotrypsinogen B
  pKi: < 4.77

## NCc1nccn1-c1ccc(NC(=O)c2cc(C(F)(F)F)nn2-c2ccc3onc(N)c3c2)c(F)c1
Prothrombin
  pKi: 5.46
Coagulation factor X [2]
  pKi: 8.52

## Cn1ccnc1-c1ccc(NC(=O)c2cc(C(F)(F)F)nn2-c2ccc3onc(N)c3c2)c(F)c1
Serine protease 1
  pKi: < 5.60
Prothrombin
  pKi: 7.47
Caco-2 [1]
  Permeability: 4.69 ×10⁻⁶ cm/s
[10]
  concentration doubling aPTT: 9.4 µM
Coagulation factor X [2]
  pKi: 9.29

## CC(C)c1nccn1-c1ccc(NC(=O)c2cc(C(F)(F)F)nn2-c2ccc3onc(N)c3c2)c(F)c1
Coagulation factor X [2]
  pKi: 8.80

## COc1cc(-n2ccnc2C)ccc1NC(=O)c1cc(C(F)(F)F)nn1-c1ccc2onc(N)c2c1
Prothrombin
  pKi: 6.70
Coagulation factor X [2]
  pKi: 8.55

## Cc1nccn1-c1ccc(NC(=O)c2cc(C(F)(F)F)nn2-c2ccc3onc(N)c3c2)cc1
Prothrombin
  pKi: 5.96
Caco-2 [1]
  Permeability: 0.82 ×10⁻⁶ cm/s
Coagulation factor X [2]
  pKi: 9.22

## Nc1noc2ccc(-n3nc(C(F)(F)F)cc3C(=O)Nc3ccc(-c4ccncc4S(N)(=O)=O)cc3F)cc12
Serine protease 1
  pKi: < 5.38
Prothrombin
  pKi: 6.13
Caco-2 [1]
  Permeability: 0.54 ×10⁻⁶ cm/s
[10]
  concentration doubling aPTT: 15.5 µM
Coagulation factor X [2]
  pKi: 10.00

## CCc1nccn1-c1ccc(NC(=O)c2cc(C(F)(F)F)nn2-c2ccc3onc(N)c3c2)c(F)c1
Caco-2 [1]
  Permeability: 3.32 ×10⁻⁶ cm/s
[10]
  concentration doubling aPTT: 14.3 µM
Coagulation factor X [2]
  pKi: 9.14
[11]
  Binding: 95%

## Cc1nccn1-c1ccc(NC(=O)c2cc(C(F)(F)F)nn2-c2ccc3onc(N)c3c2)c(C(N)=O)c1
Prothrombin
  pKi: < 4.68
Coagulation factor X [2]
  pKi: 8.11

## Nc1noc2ccc(-n3nc(C(F)(F)F)cc3C(=O)Nc3ccc(-n4ccnc4CN4CCCC4)cc3F)cc12
Prothrombin
  pKi: 6.22
Caco-2 [1]
  Permeability: 23 ×10⁻⁶ cm/s
Coagulation factor X [2]
  pKi: 9.43

## Nc1noc2ccc(-n3nc(C(F)(F)F)cc3C(=O)Nc3ccc(N4CCOCC4)cc3F)cc12
Serine protease 1
  pKi: < 5.28
Prothrombin
  pKi: 4.70
Coagulation factor X [2]
  pKi: 8.20

## Cc1nccn1-c1ccc(NC(=O)c2cc(C(F)(F)F)nn2-c2ccc3onc(N)c3c2)c(-n2ccnc2C)c1
Prothrombin
  pKi: 6.10
Coagulation factor X [2]
  pKi: 8.80

## Nc1noc2ccc(-n3nc(C(F)(F)F)cc3C(=O)Nc3ccc(-c4ccccc4S(N)(=O)=O)cc3F)cc12
Serine protease 1
  pKi: < 5.80
Prothrombin
  pKi: 5.64
Caco-2 [1]
  Permeability: < 0.1 ×10⁻⁶ cm/s
Coagulation factor X [2]
  pKi: 9.80

## CNCc1nccn1-c1ccc(NC(=O)c2cc(C(F)(F)F)nn2-c2ccc3onc(N)c3c2)c(F)c1
Prothrombin
  pKi: 5.77
Caco-2 [1]
  Permeability: 0.2 ×10⁻⁶ cm/s
[10]
  concentration doubling aPTT: 5.9 µM
[14]
  bioavailability: 27%
Coagulation factor X [2]
  pKi: 9.77
[11]
  Binding: 85.6%
[15]
  Vd: 4.6 L/kg
[16]
  half-life: 3.7 h
Coagulation factor X [17]
  pKi: 9.77
[18]
  clearance: 18.3 mL/min/kg
